According to ChEMBL document CHEMBL1126865, “Structure-activity relationship within a series of pyrazolidinone antibacterial agents. 2. Effect of side-chain modification on in vitro activity and pharmacokinetic parameters” (J Med Chem, 1993):
In brackets after ≈: the same amount, converted by molar mass.

Assays:
[1] = system: Klebsiella aerogenes; experiment: In vitro antibacterial activity against Enterobacter aerogenes C32; format: functional
[2] = system: Escherichia coli; experiment: In vitro antibacterial activity against Escherichia coli EC14; format: functional
[3] = system: Haemophilus influenzae; experiment: In vitro antibacterial activity against Haemophilus influenza C.L; format: functional
[4] = system: Klebsiella pneumoniae; experiment: In vitro antibacterial activity against Klebsiella X26; format: functional
[5] = system: Pseudomonas aeruginosa; experiment: In vitro antibacterial activity against Pseudomonas PS72; format: functional
[6] = system: Staphylococcus epidermidis; experiment: In vitro antibacterial activity against Staphylococcus epidermidis 222; format: functional
[7] = system: Staphylococcus aureus; experiment: In vitro antibacterial activity against Staphylococcus aureus X1.1; format: functional
[8] = system: Streptococcus pneumoniae; experiment: In vitro antibacterial activity against Streptococcus pneumoniae PARK; format: functional
[9] = Plasma half-life in monkey after intravenous administration; format: ADME, organism-based; details: simiiformes
Method in brief: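 Male rhesus monkeys (n = 3) dosed iv at 30 mg/kg in 0.9% saline; plasma sampled from cephalic vein over 3 h. Drug levels by agar well diffusion bioassay (E. coli ATCC4157 or Proteus providentia XC24) against standard curves in spiked plasma. Samples stored at -70 °C. Half-life = 0.693/β, β the terminal slope of plasma vs time curve.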

[10] = Plasma half-life in rats after intravenous administration; format: ADME, organism-based; details: rat
Method in brief: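 Male Sprague-Dawley rats were given 20 mg/kg IV in 0.9% saline through an indwelling jugular cannula, which was also used for serial blood sampling. Plasma and cumulative urine (citrate pH 6.5, metabolism cages) were collected over 6 h and stored at -70 °C. Levels were measured by agar well diffusion bioassay against standard curves in plasma or citrate. Half-life = 0.693/β; recovery as % of dose.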

[11] = Plasma half-life in human after intravenous administration; format: ADME, organism-based

Row | SMILES | MIC [1] [µg/mL] | MIC [2] [µg/mL] | MIC [3] [µg/mL] | MIC [4] [µg/mL] | MIC [5] [µg/mL] | MIC [6] [µg/mL] | MIC [7] [µg/mL] | MIC [8] [µg/mL] | half-life [9] [min] | half-life [10] [min] | half-life [11] [min]
1 | CCS(=O)(=O)C1=C(C(=O)O)N2C(=O)[C@@H](NC(=O)/C(=N/OCC3CC3)c3csc(N)n3)CN2C1 | 0.25 (≈ 0.501 µM) | 0.06 (≈ 0.12 µM) | 0.125 (≈ 0.251 µM) | 0.015 (≈ 0.0301 µM) | > 128 | 32 (≈ 64.2 µM) | 16 (≈ 32.1 µM) | 0.06 (≈ 0.12 µM) | – | – | –
2 | N#CC1=C(C(=O)O)N2C(=O)[C@@H](NC(=O)Cc3ccccc3)CN2C1 | 128 (≈ 392 µM) | 32 (≈ 98.1 µM) | 32 (≈ 98.1 µM) | 32 (≈ 98.1 µM) | > 128 | 32 (≈ 98.1 µM) | 16 (≈ 49 µM) | 8 (≈ 24.5 µM) | – | – | –
3 | N#CC1=C(C(=O)O)N2C(=O)[C@@H](NC(=O)Cn3cnnn3)CN2C1 | > 128 | > 128 | > 128 | > 128 | > 128 | > 128 | > 128 | > 128 | – | – | –
4 | CCCCO/N=C(/C(=O)N[C@H]1CN2CC(C#N)=C(C(=O)O)N2C1=O)c1csc(N)n1 | 2 (≈ 4.61 µM) | 1 (≈ 2.31 µM) | 0.125 (≈ 0.288 µM) | 0.06 (≈ 0.138 µM) | > 128 | 16 (≈ 36.9 µM) | 16 (≈ 36.9 µM) | 0.125 (≈ 0.288 µM) | – | – | –
5 | CC(C)(O/N=C(/C(=O)N[C@H]1CN2CC(C#N)=C(C(=O)O)N2C1=O)c1csc(N)n1)C(=O)O | 0.125 (≈ 0.27 µM) | 0.03 (≈ 0.0647 µM) | 0.06 (≈ 0.129 µM) | 0.25 (≈ 0.539 µM) | 64 (≈ 138 µM) | > 128 | > 128 | 16 (≈ 34.5 µM) | – | – | –
6 | CCS(=O)(=O)C1=C(C(=O)O)N2C(=O)[C@@H](NC(=O)/C(=N/OCCBr)c3csc(N)n3)CN2C1 | 0.25 (≈ 0.453 µM) | 0.06 (≈ 0.109 µM) | 0.25 (≈ 0.453 µM) | 0.015 (≈ 0.0272 µM) | > 128 | 8 (≈ 14.5 µM) | 8 (≈ 14.5 µM) | 0.125 (≈ 0.227 µM) | – | – | –
7 | C=CCO/N=C(/C(=O)N[C@H]1CN2CC(S(C)(=O)=O)=C(C(=O)O)N2C1=O)c1csc(N)n1 | 0.25 (≈ 0.531 µM) | 0.125 (≈ 0.266 µM) | 0.125 (≈ 0.266 µM) | 0.03 (≈ 0.0638 µM) | 128 (≈ 272 µM) | 16 (≈ 34 µM) | 8 (≈ 17 µM) | 0.125 (≈ 0.266 µM) | – | – | –
8 | N#CC1=C(C(=O)O)N2C(=O)[C@@H](NC(=O)/C(=N/OCCF)c3csc(N)n3)CN2C1 | 0.125 (≈ 0.295 µM) | 0.03 (≈ 0.0709 µM) | 0.25 (≈ 0.59 µM) | 0.03 (≈ 0.0709 µM) | 128 (≈ 302 µM) | 16 (≈ 37.8 µM) | 32 (≈ 75.6 µM) | 0.25 (≈ 0.59 µM) | – | – | –
9 | N#CC1=C(C(=O)O)N2C(=O)[C@@H](NC(=O)Cc3csc(N)n3)CN2C1 | 32 (≈ 91.9 µM) | 16 (≈ 45.9 µM) | 32 (≈ 91.9 µM) | 16 (≈ 45.9 µM) | > 128 | 64 (≈ 184 µM) | 32 (≈ 91.9 µM) | 2 (≈ 5.74 µM) | – | – | –
10 | CC(C)=CCO/N=C(/C(=O)N[C@H]1CN2CC(S(C)(=O)=O)=C(C(=O)O)N2C1=O)c1csc(N)n1 | 2 (≈ 4.01 µM) | 0.5 (≈ 1 µM) | 0.25 (≈ 0.501 µM) | 0.06 (≈ 0.12 µM) | > 128 | 8 (≈ 16 µM) | 4 (≈ 8.02 µM) | 0.06 (≈ 0.12 µM) | – | – | –
11 | CC(C)(O/N=C(/C(=O)N[C@H]1CN2CC(S(C)(=O)=O)=C(C(=O)O)N2C1=O)c1csc(N)n1)C(=O)O | 0.06 (≈ 0.116 µM) | 0.03 (≈ 0.0581 µM) | 0.06 (≈ 0.116 µM) | 0.125 (≈ 0.242 µM) | 8 (≈ 15.5 µM) | > 128 | > 128 | 2 (≈ 3.87 µM) | – | – | –
12 | CS(=O)(=O)C1=C(C(=O)O)N2C(=O)[C@@H](NC(=O)/C(=N/OCC#N)c3csc(N)n3)CN2C1 | 0.5 (≈ 1.07 µM) | 0.25 (≈ 0.533 µM) | 2 (≈ 4.26 µM) | 0.25 (≈ 0.533 µM) | > 128 | 128 (≈ 273 µM) | 64 (≈ 136 µM) | 0.25 (≈ 0.533 µM) | – | – | –
13 | CC(C)(O/N=C(\C(=O)N[C@@H]1C(=O)N2C(C(=O)[O-])=C(C[n+]3ccccc3)CS[C@H]12)c1csc(N)n1)C(=O)O [CEFTAZIDIME] | – | – | – | – | – | – | – | – | 49 | 23 | 108
14 | CCS(=O)(=O)C1=C(C(=O)O)N2C(=O)[C@@H](NC(=O)/C(=N/OCCCl)c3csc(N)n3)CN2C1 | 0.5 (≈ 0.986 µM) | 0.25 (≈ 0.493 µM) | 1 (≈ 1.97 µM) | 0.125 (≈ 0.247 µM) | > 128 | 32 (≈ 63.1 µM) | 16 (≈ 31.6 µM) | 0.25 (≈ 0.493 µM) | – | – | –
15 | CCCS(=O)(=O)C1=C(C(=O)O)N2C(=O)[C@@H](NC(=O)/C(=N/OCCBr)c3csc(N)n3)CN2C1 | 0.5 (≈ 0.884 µM) | 0.25 (≈ 0.442 µM) | 0.125 (≈ 0.221 µM) | 0.03 (≈ 0.0531 µM) | > 128 | 8 (≈ 14.1 µM) | 8 (≈ 14.1 µM) | 0.06 (≈ 0.106 µM) | – | – | –
16 | CCS(=O)(=O)C1=C(C(=O)O)N2C(=O)[C@@H](NC(=O)/C(=N/OCSC)c3csc(N)n3)CN2C1 | 0.5 (≈ 0.991 µM) | 0.25 (≈ 0.495 µM) | 0.5 (≈ 0.991 µM) | 0.06 (≈ 0.119 µM) | > 128 | 64 (≈ 127 µM) | 16 (≈ 31.7 µM) | 0.125 (≈ 0.248 µM) | – | – | –
